ChEMBL document CHEMBL4813947, “New dual ATP-competitive inhibitors of bacterial DNA gyrase and topoisomerase IV active against ESKAPE pathogens” (Eur J Med Chem, 2021)
pIC50: −log10 of the molar value. Converted amounts (≈) assume the structure as drawn.

What was measured:
[1] = system: human topoisomerase 2alpha; test: Selectivity ratio of IC50 for inhibition of human topoisomerase 2alpha to IC50 for inhibition of Escherichia coli topoisomerase IV; type: toxicity; conditions: read-out: Ratio IC50
[2] = Inhibition of Escherichia coli topoisomerase assessed as reduction in relaxation of supercoiled pNO1 DNA measured after 30 mins by fluorescence assay
Summary of the method: (§1)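 Enzyme run per an earlier-reported procedure; IC50 fitted from seven inhibitor concentrations, mean of three independent measurements.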

[3] = Inhibition of Staphylococcus aureus topoisomerase assessed as reduction in relaxation of supercoiled pNO1 DNA measured after 30 mins by fluorescence assay; summary of the method: as §1
Staphylococcus aureus [4] = test: Antibacterial activity against Staphylococcus aureus ATCC 29213 assessed as inhibition of bacterial growth by CLSI protocol based broth microdilution assay; type: functional
Staphylococcus aureus [5] = test: Antibacterial activity against methicillin-resistant Staphylococcus aureus ATCC 43300 assessed as inhibition of bacterial growth by CLSI protocol based broth microdilution assay; type: functional
Summary of the method: (§2)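 Minimum inhibitory concentration by standard serial broth microdilution following CLSI guidelines. Medium was MHBII broth (22 g/L powder: beef extract, casein acid hydrolysate, starch), with MHBII agar (14 g agar per L broth). Where noted, assayed without and with efflux pump substrate phenylalanine-arginine β-naphthylamide (PAβN).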

Enterococcus faecalis = test: Antibacterial activity against Enterococcus faecalis ATCC 29212 assessed as inhibition of bacterial growth by CLSI protocol based broth microdilution assay; type: functional
Acinetobacter baumannii [6] = test: Antibacterial activity against Acinetobacter baumannii ATCC 17978 assessed as inhibition of bacterial growth by CLSI protocol based broth microdilution assay; type: functional
Pseudomonas aeruginosa [7] = test: Antibacterial activity against Pseudomonas aeruginosa ATCC 27853 assessed as inhibition of bacterial growth by CLSI protocol based broth microdilution assay; type: functional
Klebsiella pneumoniae = test: Antibacterial activity against Klebsiella pneumoniae ATCC 10031 assessed as inhibition of bacterial growth by CLSI protocol based broth microdilution assay; type: functional
Escherichia coli [8] = test: Antibacterial activity against Escherichia coli ATCC 25922 assessed as inhibition of bacterial growth by CLSI protocol based broth microdilution assay; type: functional
Staphylococcus aureus [9] = test: Antibacterial activity against vancomycin-resistant Staphylococcus aureus ATCC 700699 harboring GyrB R144I mutant assessed as inhibition of bacterial growth by CLSI protocol based broth microdilution assay; type: functional; summary of the method: as §2
Staphylococcus aureus [10] = test: Antibacterial activity against vancomycin-resistant Staphylococcus aureus ATCC 700699 harboring GyrB […] mutant assessed as inhibition of bacterial growth by CLSI protocol based broth microdilution assay; type: functional; summary of the method: as §2
Staphylococcus aureus [11] = test: Antibacterial activity against vancomycin-resistant wild type Staphylococcus aureus ATCC 700699 assessed as inhibition of bacterial growth by CLSI protocol based broth microdilution assay; type: functional; summary of the method: as §2
Escherichia coli [12] = test: Antibacterial activity against Escherichia coli MG1655 harboring GyrB R136C mutant assessed as inhibition of bacterial growth in presence of efflux pump inhibitor PAbetaN by CLSI protocol based broth microdilution assay; type: functional; summary of the method: as §2
Acinetobacter baumannii [13] = test: Antibacterial activity against clinical isolate ciprofloxacin resistance Acinetobacter baumannii ATCC BAA-1605 assessed as inhibition of bacterial growth by CLSI protocol based broth microdilution assay; type: functional; summary of the method: as §2
Escherichia coli [14] = test: Antibacterial activity against Escherichia coli 20204 assessed as inhibition of bacterial growth by CLSI protocol based broth microdilution assay; type: functional
Escherichia coli [15] = test: Antibacterial activity against clinical isolate ciprofloxacin resistance Escherichia coli 31995 assessed as inhibition of bacterial growth by CLSI protocol based broth microdilution assay; type: functional; summary of the method: as §2
Escherichia coli [16] = test: Antibacterial activity against clinical isolate ciprofloxacin resistance Escherichia coli 31859 assessed as inhibition of bacterial growth by CLSI protocol based broth microdilution assay; type: functional; summary of the method: as §2
Pseudomonas aeruginosa [17] = test: Antibacterial activity against Pseudomonas aeruginosa 19488 assessed as inhibition of bacterial growth by CLSI protocol based broth microdilution assay; type: functional
[18] = biological target: DNA topoisomerase 2-alpha (Homo sapiens, UniProt P11388); test: Inhibition of human topoisomerase 2alpha assessed as reduction in relaxation of supercoiled DNA fluorescence-based microplate reader assay
Summary of the method: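 Human topoisomerase IIα, 1.5 U with 0.75 µg supercoiled pNO1 plasmid, 1 mM ATP, pH 7.5 Tris/MgCl2/NaCl/DTT buffer, 37 °C 30 min. Stopped with TF buffer pH 5.0, then triplex capture on immobilized biotinylated oligonucleotide 30 min at room temperature. Dye fluorescence read (ex 485/em 537 nm). IC50 from seven concentrations, mean of three runs; etoposide control.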

Staphylococcus aureus [19] = test: Ratio of MIC for methicillin-resistant Staphylococcus aureus ATCC 43300 harboring GyrB T173A mutant to MIC for methicillin-resistant wild type Staphylococcus aureus ATCC 43300; type: functional
Staphylococcus aureus [20] = test: Ratio of MIC for vancomycin-resistant Staphylococcus aureus ATCC 700699 harboring GyrB […] mutant to MIC for vancomycin-resistant wild type Staphylococcus aureus ATCC 700699; type: functional
[21] = system: human topoisomerase 2alpha; test: Selectivity ratio of IC50 for inhibition of human topoisomerase 2alpha to IC50 for inhibition of Staphylococcus aureus DNA gyrase; type: toxicity; conditions: read-out: Ratio IC50
Escherichia coli [22] = test: Ratio of MIC for Escherichia coli MG1655 harboring GyrB R136C mutant in presence of efflux pump inhibitor PAbetaN to MIC for wild type Escherichia coli MG1655 in presence of efflux pump inhibitor PAbetaN; type: functional
[23] = system: human topoisomerase 2alpha; test: Selectivity ratio of IC50 for inhibition of human topoisomerase 2alpha to IC50 for inhibition of Escherichia coli DNA gyrase; type: toxicity; conditions: read-out: Ratio IC50
HepG2 = test: Cytotoxicity against human HepG2 cells upto 100 uM by lactate dehydrogenase assay; type: cell-based
Summary of the method: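 HepG2 or MCF-7 cells grown in EMEM with 2 mM L-glutamine, penicillin/streptomycin, 10% FBS at 37 °C, 5% CO2; LDH release kit per manufacturer, test concentrations up to 100 µM.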

[24] = Ratio of genotoxicity in CHO-K1 cells by invitro micronucleus test to MIC for methicillin-resistant wild type Staphylococcus aureus ATCC 43300; type: toxicity, cell-based; conditions: hamster
[25] = Ratio of genotoxicity in CHO-K1 cells by invitro micronucleus test to MIC for vancomycin-resistant Staphylococcus aureus ATCC 700699; type: toxicity, cell-based; conditions: hamster
[26] = Ratio of genotoxicity in CHO-K1 cells in presence of rat liver S9 fraction by invitro micronucleus test to MIC for Enterococcus faecalis ATCC 29212; type: toxicity, cell-based; conditions: CHO-K1 cells with rat liver S9 fraction
[27] = Ratio of genotoxicity in CHO-K1 cells in presence of rat liver S9 fraction by invitro micronucleus test to MIC for vancomycin-resistant Staphylococcus aureus ATCC 700699; type: toxicity, cell-based; conditions: CHO-K1 cells with rat liver S9 fraction
[28] = Genotoxicity in CHO-K1 cells upto 16 uM by invitro micronucleus test; type: cell-based, Cricetulus griseus; conditions: chinese hamster
[29] = Genotoxicity in CHO-K1 cells upto 62 uM by in presence of rat liver S9 fraction invitro micronucleus test; type: subcellular, Cricetulus griseus; conditions: chinese hamster
[30] = Drug metabolism in rat liver S9 fraction assessed as hydroxylated methyl-pyrrole moiety metabolite; type: ADME, subcellular
[31] = Drug metabolism in rat liver S9 fraction assessed as hydroxylated benzothiazole ring metabolite; type: ADME, subcellular
[32] = Drug metabolism in rat liver S9 fraction assessed as direct glucuronide conjugate; type: ADME, subcellular
DNA gyrase = DNA gyrase (Escherichia coli, UniProt P0AES4+P0AES6); test: Inhibition of Escherichia coli DNA gyrase assessed as reduction in supercoiling of relaxed pNO1 DNA measured after 30 mins by fluorescence assay

Sequence of DNA topoisomerase 2-alpha (P11388 whole entry): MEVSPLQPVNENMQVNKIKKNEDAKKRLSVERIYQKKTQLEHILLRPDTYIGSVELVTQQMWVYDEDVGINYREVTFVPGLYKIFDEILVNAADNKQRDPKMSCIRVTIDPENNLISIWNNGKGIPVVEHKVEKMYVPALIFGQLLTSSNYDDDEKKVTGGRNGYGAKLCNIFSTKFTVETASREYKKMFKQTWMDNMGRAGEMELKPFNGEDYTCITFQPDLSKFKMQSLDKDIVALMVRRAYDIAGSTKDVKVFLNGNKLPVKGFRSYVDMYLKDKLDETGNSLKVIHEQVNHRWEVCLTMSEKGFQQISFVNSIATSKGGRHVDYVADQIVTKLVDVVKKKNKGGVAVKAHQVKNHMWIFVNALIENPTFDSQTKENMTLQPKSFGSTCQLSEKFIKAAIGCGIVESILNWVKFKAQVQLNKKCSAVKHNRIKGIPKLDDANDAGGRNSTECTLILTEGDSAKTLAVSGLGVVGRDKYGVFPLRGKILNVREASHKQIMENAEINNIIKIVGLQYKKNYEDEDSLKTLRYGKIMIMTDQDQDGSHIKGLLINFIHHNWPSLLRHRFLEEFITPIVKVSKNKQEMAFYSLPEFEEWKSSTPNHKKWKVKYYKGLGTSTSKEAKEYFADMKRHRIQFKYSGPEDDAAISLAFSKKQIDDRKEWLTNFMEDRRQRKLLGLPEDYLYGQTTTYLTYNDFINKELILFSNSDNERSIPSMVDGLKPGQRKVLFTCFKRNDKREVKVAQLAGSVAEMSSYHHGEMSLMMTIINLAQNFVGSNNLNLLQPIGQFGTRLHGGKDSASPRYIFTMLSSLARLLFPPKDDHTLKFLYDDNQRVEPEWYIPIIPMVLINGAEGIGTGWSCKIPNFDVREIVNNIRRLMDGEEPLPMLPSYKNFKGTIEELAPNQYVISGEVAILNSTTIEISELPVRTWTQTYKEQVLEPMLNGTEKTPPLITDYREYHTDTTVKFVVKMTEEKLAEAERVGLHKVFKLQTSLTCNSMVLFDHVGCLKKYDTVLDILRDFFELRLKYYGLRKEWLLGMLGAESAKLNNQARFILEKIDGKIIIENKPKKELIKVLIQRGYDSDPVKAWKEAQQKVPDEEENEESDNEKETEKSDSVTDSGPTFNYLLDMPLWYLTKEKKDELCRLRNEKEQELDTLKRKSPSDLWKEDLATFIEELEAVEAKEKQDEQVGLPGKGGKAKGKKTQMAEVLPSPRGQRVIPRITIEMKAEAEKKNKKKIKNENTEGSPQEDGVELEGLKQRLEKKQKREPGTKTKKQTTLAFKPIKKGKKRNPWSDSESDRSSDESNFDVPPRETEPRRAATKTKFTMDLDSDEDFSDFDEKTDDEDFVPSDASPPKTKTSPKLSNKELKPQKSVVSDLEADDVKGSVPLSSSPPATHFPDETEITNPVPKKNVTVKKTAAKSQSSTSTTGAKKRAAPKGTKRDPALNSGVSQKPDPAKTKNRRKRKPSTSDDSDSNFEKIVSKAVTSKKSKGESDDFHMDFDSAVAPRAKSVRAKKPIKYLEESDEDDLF

Cc1[nH]c(C(=O)Nc2nc3c(OCc4ccsc4)cc(C(=O)O)cc3s2)c(Cl)c1Cl
selectivity ratio [1]: 13 | pIC50 [2]: 6.47 | pIC50 [3]: 7.08 | MIC (Staphylococcus aureus [4]): 0.25 mg/L (≈ 0.518 µM) | MIC (Staphylococcus aureus [5]): 0.0625 mg/L (≈ 0.13 µM) | MIC (Enterococcus faecalis): 0.0156 mg/L (≈ 0.0323 µM) | MIC (Acinetobacter baumannii [6]): 1 mg/L (≈ 2.07 µM) | MIC (Pseudomonas aeruginosa [7]): 2 mg/L (≈ 4.15 µM) | MIC (Klebsiella pneumoniae): 2 mg/L (≈ 4.15 µM) | MIC (Escherichia coli [8]): 4 mg/L (≈ 8.29 µM) | MIC (Staphylococcus aureus [9]): 0.0625 mg/L (≈ 0.13 µM) | MIC (Staphylococcus aureus [10]): 0.0625 mg/L (≈ 0.13 µM) | MIC (Staphylococcus aureus [11]): 0.0313 mg/L (≈ 0.0649 µM) | MIC (Escherichia coli [12]): 2 mg/L | MIC (Acinetobacter baumannii [13]): 0.5 mg/L (≈ 1.04 µM) | MIC (Escherichia coli [14]): 1 mg/L (≈ 2.07 µM) | MIC (Escherichia coli [15]): 2 mg/L (≈ 4.15 µM) | MIC (Escherichia coli [16]): 2 mg/L (≈ 4.15 µM) | MIC (Pseudomonas aeruginosa [17]): 16 mg/L (≈ 33.2 µM) | INH [18]: 45 µM | Ratio (Staphylococcus aureus [19]): 2 | Ratio (Staphylococcus aureus [20]): 2 | selectivity ratio [21]: 450 | Ratio (Escherichia coli [22]): 8 | selectivity ratio [23]: 450 | Activity (HepG2): Non-Toxic | selectivity ratio [24]: 123 | selectivity ratio [25]: 247 | selectivity ratio [26]: 1920 | selectivity ratio [27]: 957 | Activity [28]: Non-Toxic | Activity [29]: Non-Toxic | Drug metabolism [30]: Metabolite_Detected | Drug metabolism [31]: Metabolite_Detected | Drug metabolism [32]: Metabolite_Detected | pIC50 (DNA gyrase): > 8.00
